# Results published in ChEMBL document CHEMBL1156133, “Losartan-antioxidant hybrids: novel molecules for the prevention of hypertension-induced cardiovascular damage” (J Med Chem, 2009).
# The source made the active and inactive calls. The rule behind the calls is not given here.
# Key:
# VSMC = assay: Displacement of [125I]angiotensin II from angiotensin 2 receptor in Wistar rat VSMC cells by gamma-counter; format: cell-based; design: concentration or dose not given beside the values
# In short: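 Rat aortic VSMC (collagenase-derived primary cultures, passages 3-5) resuspended in Tris-glucose-NaCl buffer pH 7.4 at 0.5 μg/μL protein; 125 μg protein incubated 45 min with 0.15 nM 125I-angiotensin II plus compound. Bound separated by centrifugation, pellet washed with cold 0.15 M NaCl, gamma counted; nonspecific binding with 10^-4 M angiotensin II.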
# [1] = Antioxidant activity assessed as inhibition of oxidation of chromogen (ABTS) measured per mmol/L of product by total antioxidant assay; format: functional
# In short: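 Total antioxidant status kit: inhibition of ABTS oxidation by metmyoglobin and hydrogen peroxide, followed at 600 nm absorbance; antioxidant ability proportional to absorbance reduction, expressed as mM. Compounds tested at 1 mmol/L.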
# Rattus norvegicus [2] = assay: Antihypertensive activity in Wistar rat assessed as normalization of L-NAME-induced HNE-lysine accumulation in vessel walls at 28 mg/kg/day, po for 4 weeks in presence of losartan; format: functional, organism-based
# In short: (§1)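 Male Wistar rats on L-NAME in drinking water (20 mg/kg/day) for 8 weeks, treatments in drinking water for the last 4 weeks. Thoracic aorta lysates run on SDS-PAGE and Western blotted for collagen type I, fibronectin or HNE-lysine, with β-tubulin as loading control; ECL detection, densitometry. Expressed as percent of basal; mean ± SEM of 10 experiments.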
# Rattus norvegicus [3] = assay: Antihypertensive activity in L-NAME-induced Wistar rat assessed as decrease in blood protein level at 28 mg/kg/day, po for last 4 weeks measured after 8 weeks; format: functional
# In short: (§2)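 Two-month-old male Wistar rats given L-NAME in drinking water (20 mg/kg/day) for 8 weeks. From week 4, treatment is given daily in drinking water during 12.00–18.00 h, at the dose stated in the line. Ten rats per group. Sacrificed under halothane between 9.00 and 10.00 h. Serum is measured on an automatic analyzer. Mean ± SEM, nonparametric statistics.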
# Rattus norvegicus [4] = assay: Plasma concentration in po dosed Wistar rat assessed as losartan level after 4 weeks; format: ADME, organism-based; conditions: in vivo, 672 h
# In short: (§3)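 Separate groups of Wistar rats dosed in drinking water for 4 weeks (n = 4-6 per group), then sacrificed and plasma analyzed by HPLC-MS/MS (triple quadrupole, electrospray), isocratic MeOH/water with 0.1% formic acid, 40 °C. Two plasma samples per animal; mean ± SEM.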
# Rattus norvegicus [5] = assay: Antihypertensive activity in L-NAME-induced Wistar rat assessed as decrease in blood AST level at 28 mg/kg/day, po for last 4 weeks measured after 8 weeks; format: functional; in short: as §2
# Rattus norvegicus [6] = assay: Antihypertensive activity in L-NAME-induced Wistar rat assessed as decrease in blood glucose level at 28 mg/kg/day, po for last 4 weeks measured after 8 weeks; format: functional; in short: as §2
# Rattus norvegicus [7] = assay: Antihypertensive activity in L-NAME-induced Wistar rat assessed as decrease in blood Na+ level at 28 mg/kg/day, po for last 4 weeks measured after 8 weeks; format: functional; in short: as §2
# Rattus norvegicus [8] = assay: Antihypertensive activity in Wistar rat assessed as normalization of L-NAME-induced heart weight at 28 mg/kg/day, po for 4 weeks in presence of L-NAME; format: functional, organism-based
# In short: (§4)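 L-NAME (20 mg/kg/day, drinking water, 8 weeks) hypertensive two-month-old male Wistar rats; treatments in drinking water daily for the last 4 weeks. Systolic pressure by tail-cuff in conscious animals. At sacrifice heart weighed (corrected to body weight); aortic rings from descending thoracic aorta, formaldehyde-flushed, media thickness by planimetry. Mean ± SEM of 10 rats.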
# Rattus norvegicus [9] = assay: Antihypertensive activity in Wistar rat assessed as normalization of L-NAME-induced systolic blood pressure at 28 mg/kg/day, po for 4 weeks; format: functional, organism-based; conditions: Artery; in short: as §4
# [10] = Solubility in water assessed as nonhydrolzed drug level after 2 days; format: physicochemical; conditions: read-out: Activity
# Rattus norvegicus [11] = assay: Antihypertensive activity in L-NAME-induced Wistar rat assessed as decrease in blood creatinine level at 28 mg/kg/day, po for last 4 weeks measured after 8 weeks; format: functional; in short: as §2
# Rattus norvegicus [12] = assay: Antihypertensive activity in L-NAME-induced Wistar rat assessed as decrease in blood triglyceride level at 28 mg/kg/day, po for last 4 weeks measured after 8 weeks; format: functional; in short: as §2
# Rattus norvegicus [13] = assay: Antihypertensive activity in L-NAME-induced Wistar rat assessed as decrease in blood calcium level at 28 mg/kg/day, po for last 4 weeks measured after 8 weeks; format: functional; in short: as §2
# Rattus norvegicus [14] = assay: Plasma concentration in po dosed Wistar rat assessed as EXP-3174 level after 4 weeks; format: ADME, organism-based; conditions: in vivo, 672 h; in short: as §3
# Rattus norvegicus [15] = assay: Antihypertensive activity in L-NAME-induced Wistar rat assessed as decrease in blood cholesterol level at 28 mg/kg/day, po for last 4 weeks measured after 8 weeks; format: functional; in short: as §2
# Rattus norvegicus [16] = assay: Antihypertensive activity in Wistar rat assessed as normalization of L-NAME-induced fibronectin content in vessel walls at 28 mg/kg/day, po for 4 weeks in presence of losartan; format: functional, organism-based; in short: as §1
# Rattus norvegicus [17] = assay: Antihypertensive activity in Wistar rat assessed as normalization of L-NAME-induced collagen 1 level in vessel walls at 28 mg/kg/day, po for 4 weeks in presence of losartan; format: functional, organism-based; in short: as §1
# Rattus norvegicus [18] = assay: Antihypertensive activity in L-NAME-induced Wistar rat assessed as decrease in blood […] level at 28 mg/kg/day, po for last 4 weeks measured after 8 weeks; format: functional; in short: as §2
# Rattus norvegicus [19] = assay: Antihypertensive activity in L-NAME-induced Wistar rat assessed as decrease in blood LDH level at 28 mg/kg/day, po for last 4 weeks measured after 8 weeks; format: functional; in short: as §2
# Rattus norvegicus [20] = assay: Plasma concentration in po dosed Wistar rat assessed as 3-(3,4-Dihydroxy-phenyl)propionic Acid 2-butyl-5-chloro-3-[2'-(2H-tetrazol-5-yl)-biphenyl-4-ylmethyl]-3H-imidazol-4-ylmethylester level after 4 weeks; format: ADME, organism-based; conditions: in vivo, 672 h; in short: as §3
# Rattus norvegicus [21] = assay: Antihypertensive activity in Wistar rat assessed as normalization of L-NAME-induced aorta thickness at 10 mg/kg/day, po for 4 weeks; format: functional, organism-based; in short: as §4
# Rattus norvegicus [22] = assay: Antihypertensive activity in Wistar rat assessed as normalization of L-NAME-induced heart weight at 20 mg/kg/day, po for 4 weeks in presence of L-NAME; format: functional, organism-based; conditions: 28 mg/kg, in the assay text read “28 mg/kg/day” for “20 mg/kg/day”; in short: as §4
# Rattus norvegicus [23] = assay: Antihypertensive activity in L-NAME-induced Wistar rat assessed as decrease in blood ALT level at 28 mg/kg/day, po for last 4 weeks measured after 8 weeks; format: functional; in short: as §2
# Rattus norvegicus [24] = assay: Antihypertensive activity in L-NAME-induced Wistar rat assessed as decrease in blood urea level at 28 mg/kg/day, po for last 4 weeks measured after 8 weeks; format: functional; in short: as §2
# Rattus norvegicus [25] = assay: Antihypertensive activity in L-NAME-induced Wistar rat assessed as decrease in blood protein level at 20 mg/kg/day, po for last 4 weeks measured after 8 weeks; format: functional; in short: as §2
# Rattus norvegicus [26] = assay: Antihypertensive activity in L-NAME-induced Wistar rat assessed as decrease in blood glucose level at 20 mg/kg/day, po for last 4 weeks measured after 8 weeks; format: functional; in short: as §2
# Rattus norvegicus [27] = assay: Antihypertensive activity in L-NAME-induced Wistar rat assessed as decrease in blood cholesterol level at 20 mg/kg/day, po for last 4 weeks measured after 8 weeks; format: functional; in short: as §2
# Rattus norvegicus [28] = assay: Antihypertensive activity in L-NAME-induced Wistar rat assessed as decrease in blood AST level at 20 mg/kg/day, po for last 4 weeks measured after 8 weeks; format: functional; in short: as §2
# Rattus norvegicus [29] = assay: Antihypertensive activity in Wistar rat assessed as normalization of L-NAME-induced systolic blood pressure at 10 mg/kg/day, po for 4 weeks; format: functional, organism-based; conditions: Artery; in short: as §4
# Rattus norvegicus [30] = assay: Antihypertensive activity in L-NAME-induced Wistar rat assessed as decrease in blood urea level at 20 mg/kg/day, po for last 4 weeks measured after 8 weeks; format: functional; in short: as §2
# Rattus norvegicus [31] = assay: Antihypertensive activity in L-NAME-induced Wistar rat assessed as decrease in blood […] level at 20 mg/kg/day, po for last 4 weeks measured after 8 weeks; format: functional; in short: as §2
# Rattus norvegicus [32] = assay: Antihypertensive activity in L-NAME-induced Wistar rat assessed as decrease in blood calcium level at 20 mg/kg/day, po for last 4 weeks measured after 8 weeks; format: functional; in short: as §2
# Rattus norvegicus [33] = assay: Antihypertensive activity in L-NAME-induced Wistar rat assessed as decrease in blood Na+ level at 20 mg/kg/day, po for last 4 weeks measured after 8 weeks; format: functional; in short: as §2
# Rattus norvegicus [34] = assay: Antihypertensive activity in L-NAME-induced Wistar rat assessed as decrease in blood creatinine level at 20 mg/kg/day, po for last 4 weeks measured after 8 weeks; format: functional; in short: as §2
# Rattus norvegicus [35] = assay: Antihypertensive activity in L-NAME-induced Wistar rat assessed as decrease in blood LDH level at 20 mg/kg/day, po for last 4 weeks measured after 8 weeks; format: functional; in short: as §2
# Rattus norvegicus [36] = assay: Antihypertensive activity in L-NAME-induced Wistar rat assessed as decrease in blood ALT level at 20 mg/kg/day, po for last 4 weeks measured after 8 weeks; format: functional; in short: as §2
# Rattus norvegicus [37] = assay: Antihypertensive activity in Wistar rat assessed as normalization of L-NAME-induced systolic blood pressure at 20 mg/kg/day, po for 4 weeks; format: functional, organism-based; conditions: Artery; in short: as §4
# Rattus norvegicus [38] = assay: Antihypertensive activity in L-NAME-induced Wistar rat assessed as decrease in blood triglyceride level at 20 mg/kg/day, po for last 4 weeks measured after 8 weeks; format: functional; in short: as §2
smiles,measurement,setting,value
CCCCc1nc(Cl)c(COC(=O)C2(C)CCc3c(C)c(O)c(C)c(C)c3O2)n1Cc1ccc(-c2ccccc2-c2nnn[nH]2)cc1 (stereo not given),Activity,VSMC,68%
same,Activity,[1],0.25 mmol/L
CCCCc1nc(Cl)c(COC(=O)CCc2ccc(O)c(O)c2)n1Cc1ccc(-c2ccccc2-c2nnn[nH]2)cc1,Activity,Rattus norvegicus [2],Active
same,Activity,Rattus norvegicus [3],4.5 g/dL
same,concentration,Rattus norvegicus [4],0.008 µM
same,Activity,Rattus norvegicus [5],83 IU/L
same,Activity,Rattus norvegicus [6],154 mg/dL
same,Activity,Rattus norvegicus [7],151 mmol/L
same,Activity,Rattus norvegicus [8],Active
same,Activity,Rattus norvegicus [9],Active
same,Activity,VSMC,59%
same,Activity,[1],0.31 mmol/L
same,remaining at 48 h,[10],95.9%
same,Activity,Rattus norvegicus [11],0.42 mg/dL
same,Activity,Rattus norvegicus [12],52 mg/dL
same,Activity,Rattus norvegicus [13],8.6 mg/dL
same,concentration,Rattus norvegicus [14],0.013 µM
same,Activity,Rattus norvegicus [15],52 mg/dL
same,Activity,Rattus norvegicus [16],Active
same,Activity,Rattus norvegicus [17],Active
same,Activity,Rattus norvegicus [18],4.6 mmol/L
same,Activity,Rattus norvegicus [19],561 IU/L
same,concentration,Rattus norvegicus [20],0.171 µM
same,Activity,Rattus norvegicus [21],inactive
same,Activity,Rattus norvegicus [22],Active
same,Activity,Rattus norvegicus [23],24 IU/L
same,Activity,Rattus norvegicus [24],24 mg/dL
CCCCc1nc(Cl)c(COC(=O)Cc2cc(C(C)(C)C)c(O)c(C(C)(C)C)c2)n1Cc1ccc(-c2ccccc2-c2nnn[nH]2)cc1,Activity,VSMC,65%
same,Activity,[1],0.16 mmol/L
CCCCc1ncc(COC(=O)Cc2cc(C(C)(C)C)c(O)c(C(C)(C)C)c2)n1Cc1ccc(-c2ccccc2-c2nnn[nH]2)cc1,Activity,VSMC,77%
same,Activity,[1],0.24 mmol/L
CCCCc1nc(Cl)c(CO)n1Cc1ccc(-c2ccccc2-c2nnn[nH]2)cc1 [LOSARTAN],Activity,Rattus norvegicus [25],5 g/dL
same,Activity,Rattus norvegicus [26],149 mg/dL
same,Activity,Rattus norvegicus [27],48 mg/dL
same,Activity,Rattus norvegicus [28],91 IU/L
same,Activity,Rattus norvegicus [29],inactive
same,Activity,Rattus norvegicus [30],24 mg/dL
same,Activity,VSMC,53%
same,Activity,[1],0.04 mmol/L
same,Activity,Rattus norvegicus [31],4.7 mmol/L
same,Activity,Rattus norvegicus [32],8.3 mg/dL
same,Activity,Rattus norvegicus [33],151 mmol/L
same,Activity,Rattus norvegicus [34],0.42 mg/dL
same,Activity,Rattus norvegicus [35],622 IU/L
same,Activity,Rattus norvegicus [36],24 IU/L
same,Activity,Rattus norvegicus [37],Active
same,Activity,Rattus norvegicus [21],inactive
same,Activity,Rattus norvegicus [22],Active
same,Activity,Rattus norvegicus [38],65 mg/dL
CCCCc1ncc(COC(=O)C2(C)CCc3c(C)c(O)c(C)c(C)c3O2)n1Cc1ccc(-c2ccccc2-c2nnn[nH]2)cc1 (stereo not given),Activity,VSMC,65%
same,Activity,[1],0.27 mmol/L
CCCCc1nc(Cl)c(CO)n1Cc1ccc(-c2ccccc2-c2nn[nH]n2)cc1 [LOSARTAN],concentration,Rattus norvegicus [4],0.0244 µM
same,concentration,Rattus norvegicus [14],0.039 µM
CCCCc1ncc(COC(=O)c2cc(OC)c(O)c(OC)c2)n1Cc1ccc(-c2ccccc2-c2nnn[nH]2)cc1,Activity,VSMC,66%
same,Activity,[1],0.31 mmol/L
